Drawing on PubChem BioAssay, this text covers activation, potentiation and outcome for 30 molecules.

The structures appear in SMILES notation. Active and inactive are the calls of the source.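 How the source made its calls, unless noted: active means current rise at least 3 SD above the untreated control mean in each of two repeat wells; inactive means the rest.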

Test [1] is described as follows: nonspecific flux increase, KCNQ1-free cells – parental CHO cells, counter-screen for KCNQ1 potentiator project (AID 493006;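 active means duplicate-averaged activation above buffer control mean plus 5 SD of those controls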). The note with it: parental CHO-K1 cells, FluxOR thallium flux, at 10 µM; stronger effect = higher value. The method in brief:
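Assay system: Untransfected host CHO-K1 cells with FluxOR thallium dye | Probe or stimulus: Potassium/thallium depolarization pulse | Schedule: Overnight 37 °C plating, 90 min RT dye, 20 min compound | Detection: Kinetic thallium-flux fluorescence | Read-out: Max-minus-min fluorescence over baseline, percent of buffer-to-R-L3 span | Benchmarks: Low control buffer, high control R-L3 activator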

Test [2] addresses Potassium voltage-gated channel subfamily KQT member 1 (Homo sapiens) (UniProt P51787). As to the kind of experiment: enhancement of KCNQ1 channel thallium flux – FluxOR thallium flux, CHO cells, duplicates, confirmation (AID 493007;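 active means potentiation averaged over duplicate wells exceeding buffer-only control mean by more than 3 SD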;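 on outcome: cells depolarized by a potassium plus thallium sulfate stimulus after compound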). The note with it: KCNQ1 cell line, FluxOR thallium flux fluorescence, at 10 µM; stronger effect = higher value, % of reference activator effect, buffer zero. An outline of the steps: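 Material: KCNQ1-expressing CHO cell line; Incubation: FluxOR dye loading 90 min, compound exposure 20 min, room temperature; Detection: FluxOR Tl+ flux fluorescence, 10 s baseline plus 110 s recording; Read-out: percent activation between buffer and R-L3 responses; Control set: buffer-only wells as 0% and R-L3 activator as 100%; Replication: duplicate wells per compound.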

Test [3] has as its target Potassium voltage-gated channel subfamily KQT member 2 (Rattus norvegicus) (UniProt O88943). As to the kind of experiment: KCNQ2 thallium flux enhancement – KCNQ2-CHO-K1 cells, selectivity assay for KCNQ1 potentiator project (AID 493009;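 active means mean duplicate potentiation above the buffer control mean plus 5 SD of buffer wells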;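 further: assay conditions were tuned for KCNQ1 rather than KCNQ2 modulators; signal is max minus min fluorescence divided by baseline after thallium stimulus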). The note with it: FluxOR thallium flux fluorescence, at 10 µM; stronger effect = higher value, scaled: buffer 0, activator control 100.
The target of test [4] is Potassium voltage-gated channel subfamily KQT member 1 (Homo sapiens) (UniProt P51787). The test is described as follows: KCNQ1 activators by electrophysiology – IonWorks patch clamp, KCNQ1-CHO cells, orthogonal assay for KCNQ1 potentiator project, confirmation (AID 493184). The conditions noted are these: automated patch clamp current, at 10 µM; stronger effect = higher value. The method in brief: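 assay system = KCNQ1-expressing CHO cells | medium = external bath solution at pH 7.4 | probe or stimulus = 2,000 ms depolarization, -90 to +40 mV | compound dosing = 10 µM final, single point | measured by = automated voltage clamp, amphotericin B perforated patch | measure = percent current increase versus pre-compound level | replication = duplicates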
In general terms: In patch-clamp work, channel activity is measured electrically.

Sequence of Potassium voltage-gated channel subfamily KQT member 2 (Rattus norvegicus) (O88943 whole entry, looked up): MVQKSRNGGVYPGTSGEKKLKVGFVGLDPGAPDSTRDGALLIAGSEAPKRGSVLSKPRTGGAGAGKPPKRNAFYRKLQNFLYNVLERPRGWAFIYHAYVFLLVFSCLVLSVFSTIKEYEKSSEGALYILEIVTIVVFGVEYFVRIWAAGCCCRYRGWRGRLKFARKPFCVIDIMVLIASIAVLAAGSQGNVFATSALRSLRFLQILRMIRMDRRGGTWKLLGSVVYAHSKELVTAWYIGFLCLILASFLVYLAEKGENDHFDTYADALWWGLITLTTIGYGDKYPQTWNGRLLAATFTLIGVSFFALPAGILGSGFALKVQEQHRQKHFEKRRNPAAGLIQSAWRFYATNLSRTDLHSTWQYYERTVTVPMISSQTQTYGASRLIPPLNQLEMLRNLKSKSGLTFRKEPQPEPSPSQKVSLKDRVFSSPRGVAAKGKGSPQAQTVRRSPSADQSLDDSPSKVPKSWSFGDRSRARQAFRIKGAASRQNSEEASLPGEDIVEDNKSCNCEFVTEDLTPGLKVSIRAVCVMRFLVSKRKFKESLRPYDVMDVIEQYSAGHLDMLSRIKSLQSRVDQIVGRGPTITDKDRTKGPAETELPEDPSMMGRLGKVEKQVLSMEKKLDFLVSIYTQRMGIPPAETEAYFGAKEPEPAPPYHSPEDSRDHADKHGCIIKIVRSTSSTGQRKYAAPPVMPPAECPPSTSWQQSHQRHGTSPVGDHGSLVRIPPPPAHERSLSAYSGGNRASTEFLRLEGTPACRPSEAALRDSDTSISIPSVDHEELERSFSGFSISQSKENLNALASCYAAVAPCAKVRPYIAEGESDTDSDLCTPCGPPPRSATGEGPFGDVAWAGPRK
Sequence of Potassium voltage-gated channel subfamily KQT member 1 (Homo sapiens) (P51787 whole entry, looked up): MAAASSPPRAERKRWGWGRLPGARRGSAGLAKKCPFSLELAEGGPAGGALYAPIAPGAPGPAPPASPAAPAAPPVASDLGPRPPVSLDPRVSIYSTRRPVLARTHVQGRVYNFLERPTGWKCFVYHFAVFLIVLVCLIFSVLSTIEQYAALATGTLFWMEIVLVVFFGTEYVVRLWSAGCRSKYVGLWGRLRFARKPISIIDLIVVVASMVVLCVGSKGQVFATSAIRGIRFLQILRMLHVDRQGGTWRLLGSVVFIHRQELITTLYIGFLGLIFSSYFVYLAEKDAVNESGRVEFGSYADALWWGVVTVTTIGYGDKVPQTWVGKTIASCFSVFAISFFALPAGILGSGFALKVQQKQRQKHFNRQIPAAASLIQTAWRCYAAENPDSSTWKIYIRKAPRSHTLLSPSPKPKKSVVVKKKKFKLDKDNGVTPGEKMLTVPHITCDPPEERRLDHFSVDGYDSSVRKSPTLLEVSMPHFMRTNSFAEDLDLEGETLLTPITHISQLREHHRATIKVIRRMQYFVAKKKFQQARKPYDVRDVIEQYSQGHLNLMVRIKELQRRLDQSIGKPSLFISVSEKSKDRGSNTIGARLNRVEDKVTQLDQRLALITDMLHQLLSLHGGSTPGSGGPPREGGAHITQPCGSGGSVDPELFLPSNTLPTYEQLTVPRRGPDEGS

Regarding `CC(C)c1ccc(OCC(=O)NNC(=S)NC(=O)c2ccco2)c(Br)c1`, in test [1], the activation is 154% (active). Also, the values for the potentiation in test [2] and in test [3] were 68.5% (active) and 232% (active), respectively. Also, the outcome in test [4] was inactive.
In the case of `Cc1cccc(-c2n[nH]c(=S)n2/N=C/c2cccs2)c1`, the activation in test [1] was 138% (active). Also, the potentiation in test [2] was 22.5% (active); in test [3] it was 149% (active). Moreover, the result in test [4] was inactive.
As for `CN1CCN(CC/C=C2/c3ccccc3Sc3ccc(S(=O)(=O)N(C)C)cc32)CC1`, the result in test [1], in test [2], in test [3] and in test [4] was inactive.
As for `Oc1c(Br)cc(Br)cc1C=Nc1ccc2c(c1)OCO2`, the activation in test [1] is 172% (active). The result in test [2], in test [3] and in test [4] was inactive.
On to `COc1ccc(NS(=O)(=O)c2ccc(N/N=C(\C)c3ccncc3)c([N+](=O)[O-])c2)cc1`, for which the result in test [1], in test [2], in test [3] and in test [4] was inactive.
For `CC12CCC(C/C1=N\N=C1\NC(=O)/C(=C\c3ccc(Cl)cc3)S1)C2(C)C` (stereo not given), the activation in test [1] was 175% (active). Also, the potentiation was 74.5% (active) in test [2] and 204% (active) in test [3]. Moreover, the outcome in test [4] was inactive.
Regarding `CSC(=S)N/N=C/c1ccc(N(C)C)cc1`, the result in test [1], in test [2], in test [3] and in test [4] was inactive.
For `CCN1C(=O)/C(=C\C(=O)c2cccs2)c2cc(Br)ccc21`, the result in test [1], in test [2], in test [3] and in test [4] was inactive.
As to `Cc1sc2nc(CN3CCOCC3)[nH]c(=S)c2c1C`, the activation in test [1] was 312% (active). For the same molecule, the potentiation in test [2] was 69.5% (active); in test [3], 292% (active). Besides, in test [4], the outcome was inactive.
For the molecule `O=C(NC(=S)Nc1ccccc1Cl)c1cncc(Br)c1`, the outcome in test [1], in test [2], in test [3] and in test [4] was inactive.
As to `CCCOc1ccc(CN(CCC#N)C(=S)NC(=O)c2ccccc2)cc1`, the activation in test [1] is 288% (active). The potentiation in test [2] is 134% (active); in test [3], 303% (active). The result in test [4] was inactive.
`CCC(CC)C1=NN2C(=N)/C(=C\c3cc(C)n(-c4cccc(C)c4)c3C)C(=O)N=C2S1`: the outcome in test [1], in test [2], in test [3] and in test [4] was inactive.
For `CC(C)(C)c1ccc(OCC(=O)NNC(=S)NC(=O)c2ccco2)c(Br)c1`, the activation in test [1] is 150% (active). Besides, the potentiation was 89.5% (active) in test [2] and 254% (active) in test [3]. Moreover, in test [4], the result was inactive.
In the case of `C=CCn1c(O)c(N=NC(=S)Nc2ccccc2F)c2ccccc21`, the activation in test [1] is 352% (active). Moreover, the results for the potentiation in test [2] and in test [3] were 212% (active) and 416% (active), respectively. Besides, the result in test [4] was inactive.
Turning to `c1ccc2c(c1)OCC(CNc1ncnc3nc[nH]c13)O2` (stereo not given), the activation in test [1] is 227% (active). Moreover, the potentiation in test [2] is 46% (active); in test [3], 194% (active). In addition, the outcome in test [4] was inactive.
Turning to `Oc1ccc2ccccc2c1N=Nc1nccs1`, the activation in test [1] is 328% (active). In addition, the values for the potentiation in test [2] and in test [3] were 258% (active) and 426% (active), respectively. Moreover, the result in test [4] was inactive.
In the case of `Cc1nc2ccccn2c1C(=O)N/N=C/c1ccccc1`, the outcome in test [1], in test [2], in test [3] and in test [4] was inactive.
Regarding `S=C(N/N=C/c1ccccc1Cl)Nc1cccc(Cl)c1Cl`, the outcome in test [1] and in test [4] was inactive. Further, the potentiation in test [2] is 71% (active); in test [3], 173% (active).
With `CCCN(C(=O)c1cn(-c2ccccc2)nc1-c1ccc(OC)cc1)C1CCS(=O)(=O)C1` (stereo not given), the outcome in test [1], in test [2], in test [3] and in test [4] was inactive.
In the case of `NC(=S)n1[nH]c(-c2ccc([N+](=O)[O-])cc2)c(N=Nc2cccc(Cl)c2)c1=O`, the activation in test [1] is 150% (active). For the same molecule, the potentiation was 34.5% (active) in test [2] and 179% (active) in test [3]. In addition, in test [4], the result was inactive.
With `Cc1c(CCC(=O)N2CCC[C@H]2C(=O)O)c(=O)oc2c(C)c3oc4c(c3cc12)CCCC4`, the outcome in test [1], in test [2], in test [3] and in test [4] was inactive.
Consider `CC(=O)c1c(N)[nH]c(-c2ccccc2)nc1=S`, for which the result in test [1], in test [2], in test [3] and in test [4] was inactive.
In the case of `CCNC(=S)Nc1scc(-c2ccccc2)c1C(=O)OCC`, the activation in test [1] is 254% (active). Further, the potentiation in test [2] is 44% (active); in test [3], 214% (active). Also, the outcome in test [4] was inactive.
As to `O=c1ccc(N=Nc2ccccc2)ccc1O`, the activation in test [1] was 322% (active). The potentiation was 138% (active) in test [2] and 430% (active) in test [3]. Moreover, in test [4], the result was inactive.
In the case of `N=c1sccn1CC(=O)N1N=C(c2ccc(Cl)cc2)CC1c1ccco1` (stereo not given), the result in test [1], in test [2], in test [3] and in test [4] was inactive.
Consider `CC(C)c1nc2n[nH]c(N)c2c2c1CCCC2`, for which the outcome in test [1], in test [2], in test [3] and in test [4] was inactive.
In the case of `O=C(Nn1c(Cc2cccs2)nc2ccccc2c1=O)c1cccs1`, the result in test [1], in test [2], in test [3] and in test [4] was inactive.
Turning to `COc1cc2c3nnc(-c4ccccc4)c-3cn(Cc3ccc(F)cc3)c2cc1OC`, the result in test [1], in test [2], in test [3] and in test [4] was inactive.
Turning to `CC/C(=N/NC(=O)c1ccc(Br)o1)c1ccc(Cl)cc1`, the outcome in test [1], in test [2], in test [3] and in test [4] was inactive.
For the molecule `COc1cccc(C(=O)NNC(=O)C(=O)Nc2cccc(Cl)c2C)c1`, in test [1], the activation was 195% (active). Besides, the values for the potentiation in test [2] and in test [3] were 128% (active) and 299% (active), respectively. Further, the result in test [4] was inactive.
